From ChEMBL document CHEMBL1148721 (J Med Chem, 2007)

What was measured:
[1] = Displacement of [3H]muscimol from GABAA receptor in rat brain membrane; assay type: cell membranes
Procedure, shortened: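 Native GABAA receptor affinity was measured by [3H]muscimol binding to rat brain membranes. Ki was calculated from pKi; ≥3 experiments in duplicate.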

[2] = Agonist activity at human GABA alpha-1-beta-2-gamma-2s receptor expressed in Xenopus oocytes by two electrode voltage-clamp assay; assay type: functional, cell-based; conditions: Oocyte
[3] = Agonist activity at human GABAC rho 1 receptor expressed in HEK293 cells by FMP assay; assay type: functional, cell-based; conditions: for EC50: Homo sapiens, HEK293
[4] = Agonist activity at GABAC rho 1 receptor S168T mutant expressed in tsA-201 cells by FMP assay; assay type: functional, cell-based; conditions: Homo sapiens, tsA201
[5] = Agonist activity at human GABAC rho 1 receptor expressed in HEK293 cells by FMP assay relative to GABA; assay type: functional
Procedure, shortened: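 Stable human ρ1 HEK293 clone kept in 1 mg/mL G-418 and plated on poly-D-lysine plates for 16-24 h. Dye loading for 30 min at 37 °C in HBSS + 20 mM HEPES pH 7.4. Emission at 560 nm (excitation 530 nm) recorded before and up to 1 min after agonist. Concentration-response curves built from maximal responses; Rmax given as % of GABA; duplicates, ≥3 experiments.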

[6] = Agonist activity at GABAC rho 1 receptor expressed in tsA-201 cells by FMP assay; assay type: functional, cell-based; conditions: Homo sapiens, tsA201
[7] = Agonist activity at GABAC rho 1 receptor expressed in tsA-201 cells by FMP assay relative to GABA; assay type: functional, Homo sapiens
Procedure, shortened: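 Human ρ1 (WT) transiently expressed in tsA-201 cells via Polyfect, plated on poly-D-lysine plates 16-24 h post-transfection and assayed next day. Cells loaded with membrane potential dye in HBSS + 20 mM HEPES pH 7.4, 30 min at 37 °C. Fluorescence read (ex 530/em 560 nm) before and up to 1 min after agonist addition. Rmax expressed as % of GABA maximal response; ≥3 experiments in duplicate.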

[8] = Agonist activity at human GABAC rho 1 receptor expressed in HEK293 cells by Whole-cell patch-clamp technique relative to GABA; assay type: functional
Procedure, shortened: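 HEK293 cells cotransfected with human ρ1 plus GFP (Targefect) and recorded 20-72 h later by whole-cell patch clamp at -60 mV, 20-22 °C. Bath solution: 140 mM NaCl, HEPES, pH 7.35. Agonists applied by gravity-fed multibarrel perfusion. Hill equation fitted to obtain EC50, nH and Imax; maximal response as % of GABA; ≥5 cells.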

[9] = Agonist activity at human GABAC rho 1 receptor expressed in HEK293 cells by Whole-cell patch-clamp technique; assay type: functional, cell-based
cells = assay type: functional, cell-based; conditions: HEK293
[10] = biological target: GABA A receptor alpha-1/beta-2/gamma-2 (Rattus norvegicus); assay: Agonist activity at GABA alpha-1-beta-2-gamma-2 receptor expressed in HEK293 cells by Whole-cell patch-clamp technique
[11] = Antagonist activity at human GABAc rho 1 receptor expressed in HEK293 cells by FMP assay; assay type: functional, cell-based
Procedure, shortened: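 Stable HEK293 line expressing human ρ1 (selected under G-418). Antagonist included with the loading dye in HBSS/20 mM HEPES pH 7.4 for 30 min at 37 °C, then agonist added. Fluorescence (ex 530/em 560 nm) read up to 1 min. Ki from inhibition curves by the Cheng-Prusoff relation using agonist concentration and EC50; duplicates, at least three experiments.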

[12] = Agonist activity at GABAC rho 1 receptor S168T mutant expressed in tsA-201 cells by FMP assay relative to GABA; assay type: functional, Homo sapiens
Procedure, shortened: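 tsA-201 cells transiently transfected with human ρ1 Ser168Thr cDNA, plated on poly-D-lysine after 16-24 h and assayed the next day. Cells loaded with membrane potential dye in HBSS/20 mM HEPES pH 7.4 for 30 min at 37 °C. Fluorescence (ex 530/em 560 nm) read up to 1 min after agonist addition. Rmax given as % of GABA maximum at the same receptor; duplicates, at least three experiments.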

[13] = Agonist activity at rat GABA alpha-1-T129S-beta-2-gamma-2 receptor mutant expressed in HEK293 cells by Whole-cell patch-clamp technique relative to GABA; assay type: functional
Procedure, shortened: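 Rat α1(Thr129Ser) with β2 and γ2S (1:1:2) transiently co-transfected with a GFP plasmid into HEK293 cells; whole-cell patch-clamp 20-72 h after transfection at 20-22 °C, clamp usually -60 mV, extracellular solution pH 7.35. Agonist applied by perfusion pipette. Hill-equation fit gives EC50 and Imax; maximal response as % of GABA maximum; at least five cells.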

SMILES	Ki [1]	EC50 [3]	EC50 ([4]; read-out: EC50)	RUmax [5]	EC50 ([6]; read-out: EC50)	EC50 ([6]; read-out: Log EC50 (converted))	RUmax [7]	also measured
O=C(O)Cc1c[nH]c(Cl)n1	> 100 µM	–	–	–	–	–	–	EC50 [2]: > 1 mM
Cc1nc(CC(=O)O)c[nH]1	> 100 µM	> 1000 µM	–	–	–	–	–	–
Cc1[nH]cnc1CC(=O)O	67 µM	22 µM	> 1000 µM	95%	11 µM	10 µM	106%	Log Ki [1]: -4.2; EC50 [2]: > 1 mM; RUmax [8]: 66%; EC50 ([9]; read-out: EC50): 31 µM; EC50 ([9]; read-out: Log EC50 (converted)): 31.6 µM; EC50 (cells; read-out: EC50): > 1000 µM; EC50 [10]: > 1 mM
O=C(O)Cc1[nH]cnc1-c1ccccc1	> 100 µM	420 µM	> 3000 µM	98%	140 µM	158 µM	131%	EC50 [2]: > 1 mM
Cc1cccc(-c2nc[nH]c2CC(=O)O)c1	> 100 µM	> 1000 µM	–	–	–	–	–	–
CC1N=C(CC(=O)O)C(c2ccccc2)=N1 (stereo unspecified)	> 100 µM	> 1000 µM	–	–	–	–	–	EC50 [2]: > 1 mM
Cc1ccccc1-c1nc[nH]c1CC(=O)O	> 100 µM	> 1000 µM	–	–	–	–	–	–
Cc1ccc(-c2nc[nH]c2CC(=O)O)cc1	> 100 µM	240 µM	> 3000 µM	111%	220 µM	200 µM	127%	–
O=C(O)Cc1[nH]cnc1I	> 100 µM	> 1000 µM	–	–	–	–	–	–
O=C(O)Cc1[nH]cnc1-c1ccc(F)cc1	> 100 µM	210 µM	> 3000 µM	115%	330 µM	316 µM	94%	–
O=C(O)Cc1[nH]c(Cl)nc1-c1ccccc1	> 100 µM	> 1000 µM	–	–	–	–	–	–
O=C(O)Cc1c[nH]c(-c2ccccc2)n1	> 100 µM	> 1000 µM	–	–	–	–	–	–
CP(=O)(O)C1=CCNCC1	–	–	–	–	–	–	–	Ki ([3]; hek293): 1300 nM
Oc1noc2c1CCNC2 [GABOXADOL]	–	–	–	–	–	–	–	Ki [11]: 100 µM; Log Ki [11]: -4
NCCCC(=O)O [GAMMA-AMINOBUTYRIC ACID]	–	–	–	100%	–	–	100%	RUmax [12]: 100%; RUmax [8]: 100%; RUmax [13]: 100%
O=C(O)Cc1c[nH]cn1 [IMIDAZOLE ACETIC ACID]	0.65 µM	13 µM	100 µM	32%	5.5 µM	5.01 µM	37%	Log Ki [1]: -6.2; RUmax [12]: 10%; RUmax [8]: 7.5%; EC50 ([9]; read-out: EC50): 5.5 µM; EC50 ([9]; read-out: Log EC50 (converted)): 5.5 µM; EC50 (cells; read-out: EC50): 20 µM; EC50 (cells; read-out: Log EC50 (converted)): 20 µM; RUmax [13]: 39%
O=C(O)C1=CCNCC1 [ISOGUVACINE]	–	67 µM	–	97%	–	–	–	–
NCc1cc(O)no1 [MUSCIMOL]	–	2.2 µM	24 µM	101%	0.62 µM	0.631 µM	104%	EC50 ([4]; read-out: Log EC50 (converted)): 25.1 µM; RUmax [12]: 96%
